The values that follow come from ChEMBL document CHEMBL1149087, “Anticancer and antimalarial efficacy and safety of artemisinin-derived trioxane dimers in rodents” (J Med Chem, 2004).

Counter-ions that a name gives are not always drawn.

Broadly, the IC50 is the midpoint of a concentration-inhibition curve. A word on the EC50: it is the concentration at which the effect is half-maximal. Higher therefore signals lower potency in that assay.

For one series, the system named is C2G cell line. As to the kind of experiment: Inhibitory concentration to inhibit growth of C2G prostate cancer cell line by using MTT assay. Type of series: functional, cell-based, Homo sapiens. The note with it: Mus musculus. The method, boiled down:
(§1)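 TRAMP mouse prostate cancer clonal lines, seeded at 2.5×10^4 (C1A), 2.0×10^4 (C2D, C2G) or 1.5×10^4 (C2H) cells/mL. Grown in DMEM high glucose with 10% FBS, insulin, pen-strep and 10^-8 M dihydrotestosterone at 37 °C, 5% CO2. After 24 h, switched to phenol-free medium with ethanol-dissolved compound. MTT read-out at 0, 24, 48 and 72 h: 4 h MTT, then SDS/HCl solubilisation overnight.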
(Tetrazolium dyes change colour on reduction, which living cells bring about.)

In another series the test system is TRAMP-C2H. As to the kind of experiment: Inhibitory concentration to inhibit growth of C2H prostate cancer cell line by using MTT assay. The series is classed as functional, cell-based. The note with it: Mus musculus. The method, boiled down:
as §1

The test system of another series is TRAMP-C1A. As to the kind of experiment: Inhibitory concentration to inhibit growth of C1A prostate cancer cell line by using MTT assay. Type of series: functional, cell-based. Particulars: Mus musculus. A digest of the protocol: as §1
The subject of a further series is C2D cell line. Description: Inhibitory concentration to inhibit growth of C2D prostate cancer cell line by using MTT assay. Type of series: functional, cell-based, Homo sapiens. Particulars: Mus musculus. The method, boiled down:
as §1

For series [1], the system named is Mus musculus. Description: Compound was tested for number of animals that remain safe when administered intraperitoneally in mice (total no of deaths =250); 0/3. The series is classed as functional.
The subject of series [2] is Mus musculus. Description: Compound was tested for number of animals that remain safe when administered intraperitoneally in mice (total no of deaths =125); 0/3. Type of series: functional.
A short description of series [3]: Therapeutic index expressed as maximum tolerated / ED50 intravenously was determined. The note with it: iv; read-out: Therapeutic index. A digest of the protocol:
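Therapeutic index calculated as maximum tolerated single ip dose in mice divided by iv ED50 (mg/kg/day × 4).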

The next series concerns Plasmodium falciparum. As to the kind of experiment: In vitro antimalarial activity for Plasmodium falciparum NF54 infected mice (Mus musculus). The series is classed as functional, organism-based. A digest of the protocol: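 In vitro antimalarial assay run in quadruplicate, with artemisinin as concurrent control (n = 3). EC50 taken from fitted dose-response curves.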

For series [4], the system named is Mus musculus. Description: Compound was tested for number of animals that remain safe when administered intraperitoneally in mice (total no of deaths =750); 3/3. The series is classed as functional.
Series [5] concerns Mus musculus. Description: Compound was tested for number of animals that remain safe when administered intraperitoneally in mice (total no of deaths =500); 1/3. The series is classed as functional.
Series [6] has as its system Mus musculus. As to the kind of experiment: Compound was tested for number of animals that remain safe when administered intraperitoneally in mice (dose 500 mg/kg); deaths 3/3.
Series [7] deals with Mus musculus. As to the kind of experiment: Compound was tested for number of animals that remain safe when administered intraperitoneally in mice (dose 125 mg/kg); deaths 0/3.
The test system of series [8] is Mus musculus. As to the kind of experiment: Compound was tested for number of animals that remain safe when administered intraperitoneally in mice (dose 250 mg/kg); deaths 1/3.
The species entered for series [9] is Mus musculus. As to the kind of experiment: Compound was tested for weight gain in mice; markedly reduced. Type of series: functional, organism-based.
Series [10] has as its system Mus musculus. Description: Compound was tested for number of animals that remain safe when administered intraperitoneally in mice (total no of deaths =750); 2/3. Type of series: functional.
Series [11] deals with Mus musculus. As to the kind of experiment: Compound was tested for number of animals that remain safe when administered intraperitoneally in mice (total no of deaths =250); 1/3. The series is classed as functional.
Series [12] is filed under the species Mus musculus. As to the kind of experiment: Compound was tested for weight gain in mice; reduced. Type of series: functional, organism-based.
The subject of series [13] is Mus musculus. As to the kind of experiment: Compound was tested for number of animals that remain safe when administered intraperitoneally in mice (total no of deaths =500); 3/3. Type of series: functional.

With `COc1cccc2c1C(=O)c1c(O)c3c(c(O)c1C2=O)C[C@@](O)(C(=O)CO)C[C@@H]3O[C@H]1C[C@H](N)[C@H](O)[C@H](C)O1` [DOXORUBICIN], the IC50 with C2G cell line worked out at 28.7 nM; in the series on TRAMP-C2H, 30.3 nM; with TRAMP-C1A, 75.9 nM; with C2D cell line, 46.5 nM.
Turning to `C[C@H]1[C@H](OC(=O)CCC(=O)OCC(COC(=O)CCC(=O)O[C@@H]2O[C@@H]3O[C@]4(C)CC[C@H]5[C@H](C)CC[C@@H]([C@H]2C)[C@@]35OO4)C(=O)O)O[C@@H]2O[C@]3(C)CC[C@H]4[C@H](C)CC[C@@H]1[C@@]24OO3` (stereo not given in full), the Therapeutic index was determined as 0 mg/kg in the series on Mus musculus [1], 0 mg/kg in the series on Mus musculus [2], 3 mg/kg with Mus musculus [4] and 1 mg/kg in the series on Mus musculus [5]. The IC50 in the series with C2G cell line stood at 134 nM; in the series on TRAMP-C2H, 116 nM; in the series on TRAMP-C1A, 159 nM; in the series on C2D cell line it was 231 nM. The selectivity ratio in series [3] is 167. In the series with Plasmodium falciparum, this compound displayed an EC50 of 2.4 nM.
As for `C[C@H]1[C@H](OC(=O)CCC(=O)[O-])O[C@@H]2O[C@@]3(C)CC[C@H]4[C@H](C)CC[C@@H]1[C@@]24OO3.[Na+]` [SODIUM ARESUNATE], in series [3], the selectivity ratio is 23. Besides, the Deaths in the series with Mus musculus [6] is 3 deaths; in the series with Mus musculus [7] it was 0 deaths; in the series with Mus musculus [8], 1 deaths. Besides, a half-maximal response in the series with Plasmodium falciparum (EC50) required 1.5 nM. Also, in the series filed under Mus musculus [9], the Activity entry is given as “Weight gain markedly reduced”.
For the compound `C[C@H]1[C@H](OC(=O)CCC(=O)OCC(COC(=O)CCC(=O)O[C@@H]2O[C@@H]3O[C@]4(C)CC[C@H]5[C@H](C)CC[C@@H]([C@H]2C)[C@@]35OO4)COC(=O)c2cc[n+]([O-])cc2)O[C@@H]2O[C@]3(C)CC[C@H]4[C@H](C)CC[C@@H]1[C@@]24OO3` (stereo not given in full), the Therapeutic index was determined as 2 mg/kg in the series on Mus musculus [10], 1 mg/kg with Mus musculus [11], 0 mg/kg with Mus musculus [2] and 3 mg/kg with Mus musculus [13]. Besides, the IC50 worked out at 47.4 nM in the series with C2G cell line, 36.1 nM with TRAMP-C2H, 84.6 nM in the series with TRAMP-C1A and 62.1 nM with C2D cell line. In the series listed under Mus musculus [12], the Activity entry is recorded as “Weight gain reduced”. Further, the selectivity ratio in series [3] was found to be 156. This compound came in with an EC50 with Plasmodium falciparum of 0.53 nM.
Turning to `C[C@H]1[C@H](OC(=O)CCC(=O)OCC(CO)COC(=O)CCC(=O)O[C@@H]2O[C@@H]3O[C@]4(C)CC[C@H]5[C@H](C)CC[C@@H]([C@H]2C)[C@@]35OO4)O[C@@H]2OC3(C)CC[C@H]4[C@H](C)CC[C@@H]1[C@@]24OO3` (single isomer, unassigned), the IC50 in the series on C2G cell line was found to be 15.4 nM; with TRAMP-C2H, 9.2 nM; with TRAMP-C1A, 23.3 nM; in the series with C2D cell line, 18.5 nM.
As for `Nc1ccn([C@@H]2O[C@H](CO)[C@@H](O)C2(F)F)c(=O)n1` [GEMCITABINE HYDROCHLORIDE], the IC50 in the series with C2G cell line turned out to be 3.7 nM; in the series on TRAMP-C2H it was 4.7 nM; with TRAMP-C1A it was 9 nM; in the series with C2D cell line it was 11.9 nM.
`C[C@@H]1CC[C@H]2[C@@H](C)C(=O)O[C@@H]3O[C@@]4(C)CC[C@@H]1[C@]32OO4` [ARTEMISININ] gave an EC50 in the series on Plasmodium falciparum of 8.8 nM.
